Assays:
[1] = Antiproliferative activity against human YCC-11 cells assessed as inhibition of cell viability; assay type: functional, cell-based
[2] = molecular target: Histone deacetylase 1 (Homo sapiens, UniProt Q13547); test: Inhibition of full length recombinant human HDAC1 (1 to 482 residues) expressed in Baculovirus system using Ac-Leu-Gly-Lys (Ac)-AMC as substrate pretreated for 5 mins followed by substrate addition and measured after 30 mins
[3] = molecular target: T1, Histone deacetylase 8 (Homo sapiens, UniProt Q9BY41); test: Inhibition of full length C-terminal his-tagged human recombinant HDAC8 ([…]) expressed in baculovirus in Sf9 insect cells using Ac-Leu-Gly-Lys (Tfa)-AMC as substrate pretreated for 5 mins followed by substrate addition and measured after 30 mins
T1 sequence (Q9BY41 whole entry): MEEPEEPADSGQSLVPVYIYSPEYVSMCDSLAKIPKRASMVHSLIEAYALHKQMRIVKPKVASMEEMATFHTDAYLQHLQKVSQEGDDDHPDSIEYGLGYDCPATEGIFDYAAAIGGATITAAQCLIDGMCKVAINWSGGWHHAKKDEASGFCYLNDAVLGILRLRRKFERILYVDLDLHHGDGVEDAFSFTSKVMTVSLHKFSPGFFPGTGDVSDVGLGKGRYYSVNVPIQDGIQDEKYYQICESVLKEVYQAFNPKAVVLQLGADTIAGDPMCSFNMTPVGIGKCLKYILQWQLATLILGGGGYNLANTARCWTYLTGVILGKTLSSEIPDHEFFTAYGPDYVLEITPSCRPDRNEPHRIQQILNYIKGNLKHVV

[4] = tested on: B16-F10; test: Antimigratory activity against mouse […] cells assessed as reduction in wound closure measured up to 24 hrs by scratch wound healing assay; assay type: functional, cell-based; settings: dose 25-100 nM, DDE = dose-dependent effect
Summary of the method: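 B16-F10 cells seeded overnight; confluent monolayers scratched with a pipette tip and rinsed twice with medium to clear debris. Cells treated with compound for 24 h against a DMSO control. Phase-contrast images taken at 0 and 24 h. Migration distance into the wound, or scratch length, measured by hand. n = 3.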

[5] = tested on: B16-F10; test: Induction of cell cycle arrest in mouse B16-F10 cells assessed as accumulation of cells in G2/M phase at 25 nM measured after 48 hrs by PI/RNaseA staining based flow cytometry analysis (Rvb= 5.76%); assay type: functional
[6] = tested on: B16-F10; test: Induction of apoptosis in mouse B16-F10 cells assessed as early apoptotic cells at 100 nM incubated for 48 hrs by Annexin V-FITC/PI analysis (reference value: 1.68 %); assay type: functional
[7] = tested on: B16-F10; test: Induction of apoptosis in mouse B16-F10 cells assessed as necrotic cells at 100 nM incubated for 48 hrs by Annexin V-FITC/PI analysis (reference value: 0.012 %); assay type: functional
[8] = tested on: B16-F10; test: Induction of apoptosis in mouse B16-F10 cells assessed as viable cells at 25 nM incubated for 48 hrs by Annexin V-FITC/PI analysis (reference value: 98.3 %); assay type: functional; settings: read-out: Activity
[9] = tested on: B16-F10; test: Induction of apoptosis in mouse B16-F10 cells assessed as early apoptotic cells at 25 nM incubated for 48 hrs by Annexin V-FITC/PI analysis (reference value: 1.68 %); assay type: functional
[10] = tested on: B16-F10; test: Induction of apoptosis in mouse B16-F10 cells assessed as viable cells at 50 nM incubated for 48 hrs by Annexin V-FITC/PI analysis (reference value: 98.3 %); assay type: functional; settings: read-out: Activity
[11] = Nephrotoxicity in C57BL/6 mouse assessed as effect on urea level in serum; assay type: toxicity; settings: in vivo
[12] = In vivo inhibition of HDAC in tumor of mouse B16-F10 cells xenografted in C57BL/6 mouse assessed as increase in acetylated histone-H3 expression by […] immunohistochemistry method; assay type: functional; parameters: scale not given: the % may be the effect or the level left
Summary of the method: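 Tumors from the 14-day i.p. B16-F10 study were formalin-fixed and paraffin-embedded. Sections were deparaffinized, treated with 3% H2O2, and antigen-retrieved at pH 9 and 80 °C overnight. Blocked with milk, incubated with anti-Ac-H3 at 4 °C overnight, then IgG secondary and hematoxylin counterstain. Ac-H3-positive ratio quantified from images.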

Chain of Histone deacetylase 1 (Q13547 whole entry, the tested form may be a part): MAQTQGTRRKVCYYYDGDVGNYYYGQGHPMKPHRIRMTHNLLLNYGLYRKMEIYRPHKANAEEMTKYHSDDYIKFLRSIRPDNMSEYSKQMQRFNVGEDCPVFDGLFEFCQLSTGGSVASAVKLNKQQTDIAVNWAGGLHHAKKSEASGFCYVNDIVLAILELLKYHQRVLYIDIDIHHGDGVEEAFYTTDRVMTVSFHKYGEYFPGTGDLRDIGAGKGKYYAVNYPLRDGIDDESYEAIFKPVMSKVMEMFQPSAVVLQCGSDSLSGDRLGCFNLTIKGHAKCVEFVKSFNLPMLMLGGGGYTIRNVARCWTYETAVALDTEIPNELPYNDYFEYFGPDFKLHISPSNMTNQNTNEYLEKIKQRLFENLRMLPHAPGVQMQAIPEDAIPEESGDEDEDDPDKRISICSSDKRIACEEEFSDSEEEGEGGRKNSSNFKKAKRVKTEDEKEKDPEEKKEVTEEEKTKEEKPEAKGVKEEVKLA

COc1cc(C(=O)c2csc(-c3ccc(NC(=O)CCCC(=O)Nc4ccccc4N)cc3)n2)cc(OC)c1OC
IC50 [1]: 0.3 µM
IC50 [2]: 9.04 µM
IC50 [3]: 11.6 µM
Activity [4]: Dde
Activity [5]: 15.98%
Activity [6]: 5.83%
Activity [7]: 1.29%
viability at 0.025 µM [8]: 89.1%
Activity [9]: 10.9%
viability at 0.05 µM [10]: 58.9%
Activity [11]: Non-Toxic
Activity [12]: 36.7%

Reference: ChEMBL document CHEMBL5096187, “Efficient Synthesis and Bioevaluation of Novel Dual Tubulin/Histone Deacetylase 3 Inhibitors as Potential Anticancer Agents” (J Med Chem, 2021)
